Experimental data reported in ChEMBL document CHEMBL1155990, “Synthesis of novel pyrazole carboxamide derivatives and discovery of modulators for apoptosis or autophagy in A549 lung cancer cells” (2009).
Active and inactive are the calls of the source. The calls are words filed in the database; no cut-off is given here.

How the values were obtained:
A549 [1] = assay: Anticancer activity against human A549 lung cancer cells assessed as decrease in cell viability at 20 uM after 24 hrs relative to control by MTT assay; type: functional, cell-based
Procedure, shortened: (§1)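 A549 cells exposed to compound in culture medium; viability measured by MTT assay and expressed as % of untreated control (100%).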

A549 [2] = assay: Induction of apoptosis in human A549 lung cancer cells assessed as nuclear DNA fragmentation at 20 uM after 48 hrs by hoechst 33258 staining; type: functional, cell-based
Procedure, shortened: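 A549 cells treated at 20 µM for 48 h; chromatin condensation and DNA fragmentation visualized by Hoechst 33258 staining under fluorescence microscope (200×); compared with control, n = 3.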

A549 [3] = assay: Anticancer activity against human A549 lung cancer cells assessed as decrease in cell viability at 10 uM after 24 hrs relative to control by MTT assay; type: functional; procedure, shortened: as §1
A549 [4] = assay: Effect on human A549 lung cancer cell morphology assessed as rounding and detachment of cells at 20 uM after 48 hrs relative to control by inverted phase contrast microscopy; type: functional, cell-based
Procedure, shortened: (§2)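 A549 cells treated at 20 µM; morphology photographed at 200× under an inverted phase contrast microscope.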

A549 [5] = assay: Induction of necrosis in human A549 lung cancer cells assessed as LDH activity at 10 uM after 48 hrs; type: functional, cell-based
Procedure, shortened: (§3)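 A549 cells treated at 10 or 20 µM for 48 h; LDH activity measured in culture medium as necrosis marker; compared with control, n = 4.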

A549 [6] = assay: Anticancer activity against human A549 lung cancer cells assessed as decrease in cell viability at 20 uM after 48 hrs relative to control by MTT assay; type: functional; procedure, shortened: as §1
A549 [7] = assay: Anticancer activity against human A549 lung cancer cells assessed as decrease in cell viability at 10 uM after 48 hrs relative to control by MTT assay; type: functional; procedure, shortened: as §1
A549 [8] = assay: Induction of necrosis in human A549 lung cancer cells assessed as LDH activity at 20 uM after 48 hrs; type: functional, cell-based; procedure, shortened: as §3
A549 [9] = assay: Effect on human A549 lung cancer cell morphology assessed as rounding and detachment of cells at 20 uM after 24 hrs by inverted phase contrast microscopy; type: functional, cell-based; procedure, shortened: as §2
A549 [10] = assay: Induction of autophagy in human A549 lung cancer cells assessed as acidic vesicle level at 20 uM after 24 hrs by acridine orange staining; type: functional, cell-based
Procedure, shortened: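 A549 cells treated 24 h; acidic cellular compartment volume visualized by acridine orange staining under fluorescence microscope (200×); compared with control, n = 3.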

A549 [11] = assay: Effect on human A549 lung cancer cell morphology assessed as vacuolation of cells at 20 uM after 48 hrs relative to control by inverted phase contrast microscopy; type: functional, cell-based; procedure, shortened: as §2
A549 [12] = assay: Effect on human A549 lung cancer cell morphology assessed as vacuolation of cells at 20 uM after 24 hrs by inverted phase contrast microscopy; type: functional, cell-based; procedure, shortened: as §2

| Structure (SMILES) | Activity (A549 [1]) | Activity (A549 [2]) | Activity (A549 [3]) | Activity (A549 [4]) | Activity (A549 [5]) | Activity (A549 [6]) | Activity (A549 [7]) | Activity (A549 [8]) | Activity (A549 [9]) | Activity (A549 [10]) | Activity (A549 [11]) | Activity (A549 [12]) |
| --- | --- | --- | --- | --- | --- | --- | --- | --- | --- | --- | --- | --- |
| COc1cccc(CCNC(=O)c2cc(-c3ccc(Cl)cc3)nn2Cc2ccc(C(C)(C)C)cc2)c1 | Active | Active | 45.52% | Active | inactive | 10.43% | 24.07% | inactive | Active | – | – | – |
| CC(C)(C)c1ccc(Cn2nc(-c3ccccc3)cc2C(=O)NCCc2ccccc2F)cc1 | inactive | – | inactive | – | – | inactive | inactive | – | – | – | – | – |
| CC(C)(C)c1ccc(Cn2nc(-c3ccccc3)cc2C(=O)NCCc2ccc(F)cc2)cc1 | inactive | – | inactive | – | – | inactive | inactive | – | – | – | – | – |
| CC(C)(C)c1ccc(Cn2nc(-c3ccccc3)cc2C(=O)NCCc2ccccc2)cc1 | inactive | – | inactive | – | – | inactive | inactive | – | – | – | – | – |
| CC(C)(C)c1ccc(Cn2nc(-c3ccc(Cl)cc3)cc2C(=O)NCCc2ccc(F)cc2)cc1 | Active | – | Active | – | inactive | – | Active | inactive | – | Active | Active | Active |
| CC(C)(C)c1ccc(Cn2nc(-c3ccc(Cl)cc3)cc2C(=O)NCCc2ccccc2)cc1 | Active | Active | 59.32% | Active | inactive | – | 44.46% | inactive | Active | – | – | – |
| COc1cccc(CCNC(=O)c2cc(-c3ccccc3)nn2Cc2ccc(C(C)(C)C)cc2)c1 | inactive | – | inactive | – | – | inactive | inactive | – | – | – | – | – |
| CC(C)(C)c1ccc(Cn2nc(-c3ccc(Cl)cc3)cc2C(=O)NCCc2ccccc2F)cc1 | Active | – | Active | Active | inactive | Active | Active | inactive | – | Active | – | Active |
